Compound activity deposited in PubChem BioAssay by Sanford-Burnham Center for Chemical Genomics.
Hits are enriched below; roughly 3% of the tested compounds scored in any of these assays.
Apaf-1 inh = inhibitors of human Apaf-1 apoptosome, primary screen, biochemical, DEVD-Rh110 fluorescence, uHTS; AID 489030, 2010; hit rate 0.71% among 330,000; inhibition, % at 20 µM; reconstituted apoptosome caspase-3 activity; active = inhibition of at least 40% at 20 µM
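Medium: Hepes buffer, pH 7.5 / System: biochemical Apaf-1 apoptosome reconstitution / Measured by: Rh110 fluorescence, excitation 480 nm, emission 540 nm / Times: compound with Apaf-1, dATP, procaspase-3 30 min, then 50 min reaction, room temperature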
SENP7 inh = SENP7 protease inhibitors, primary screen, biochemical, luminescence, uHTS; recombinant SENP7, Z-RLRGG-aminoluciferin luminescence, 40 min; hit rate 1.5% among 330,000; inhibition, % at 5 µM; Sentrin-specific protease 7 (Homo sapiens), Q9BQF6;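 active = inhibition above about 50% at the single test dose, limit read from the data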
Target sequence (Q9BQF6 706-1050 limits assumed): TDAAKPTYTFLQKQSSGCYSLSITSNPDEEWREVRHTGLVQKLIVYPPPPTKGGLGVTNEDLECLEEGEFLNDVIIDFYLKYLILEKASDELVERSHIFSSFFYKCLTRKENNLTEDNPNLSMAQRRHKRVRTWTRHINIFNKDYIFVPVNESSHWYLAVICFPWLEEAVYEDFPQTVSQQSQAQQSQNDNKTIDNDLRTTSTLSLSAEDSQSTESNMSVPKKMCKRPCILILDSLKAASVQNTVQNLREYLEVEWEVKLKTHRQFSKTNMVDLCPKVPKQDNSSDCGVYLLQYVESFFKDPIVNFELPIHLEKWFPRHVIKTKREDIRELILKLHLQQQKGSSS
SENP6 inh = SENP6 protease inhibitors, primary screen, biochemical, luminescence, uHTS; inhibition, % at 10 µM; Sentrin-specific protease 6 (Homo sapiens), Q9GZR1; Recombinant SENP6 catalytic domain, aminoluciferin luminescence; AID 2599, 2010; hit rate 1.8% among 330,000;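 active = inhibition above about 50% at the single tested dose, limit read from the data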
SENP8 block-1 = human SENP8 protease inhibitors, primary screen, biochemical, fluorescence, Nedd8 protein substrate, uHTS; Sentrin-specific protease 8 (Homo sapiens), Q96LD8; recombinant SENP8; inhibition, % at 20 µM; hit rate 0.64% among 360,000; AID 602440, 2012; in the data active = inhibition mostly above about 40%, no sharp cut-off; inactive = mostly below about 27%
UBC13 inh = UBC13 polyubiquitin chain formation inhibitors, primary screen, biochemical, TR-FRET, uHTS; Ubiquitin-conjugating enzyme E2 N (Homo sapiens), P61088; inhibition, % at 20 µM; AID 485273, 2010; hit rate 0.47% among 330,000; in the data active = inhibition above about 45%, passing the limit was not always enough
Target sequence (P61088 whole entry, looked up): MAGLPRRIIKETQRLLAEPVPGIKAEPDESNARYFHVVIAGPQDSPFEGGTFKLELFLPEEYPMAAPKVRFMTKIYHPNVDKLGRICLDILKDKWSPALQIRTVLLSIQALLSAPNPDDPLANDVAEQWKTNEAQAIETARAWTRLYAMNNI
SENP8 block-2 = SENP8 protease inhibitors, primary screen, biochemical, luminescence; Sentrin-specific protease 8 (Homo sapiens), Q96LD8; inhibition, % at 10 µM; hit rate 1.2% among 330,000; AID 2540, 2010; purified SENP8, Z-RLRGG-aminoluciferin cleavage; in the data active = inhibition above about 50%
SENP8 conf = SENP8 protease inhibitors, retest, confirmation, biochemical, luminescence, single concentration; inhibition, % at 12.5 µM; shares compounds with SENP7 inh; Recombinant SENP8, Z-RLRGG-aminoluciferin luminescence, 60 min; hit rate 40% among 6,200;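 active = mean inhibition across replicates above about 50%, limit read from the data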
SENP6 conf = SENP6 protease inhibitors, confirmation, biochemical, luminescence, single concentration | shares compounds with SENP7 inh | recombinant SENP6, Z-RLRGG-aminoluciferin luminescence | inhibition, % at 12.5 µM | hit rate 58% among 6,200 | AID 488915, 2010
SENP7 conf = SENP7 protease inhibitors, retest, confirmation, biochemical, luminescence, single concentration. inhibition, % at 12.5 µM. hit rate 69% among 6,200. AID 488917, 2010. recombinant SENP7, Z-RLRGG-aminoluciferin luminescence, 40 min. shares compounds with SENP7 inh
Casp3 SENP sel = caspase-3 protease inhibitors, confirmation, selectivity assay for SENP inhibitor project, biochemical, single concentration. AID 488918, 2010. shares compounds with SENP7 inh. purified caspase-3, Z-DEVD-aminoluciferin luminescence, 60 min. inhibition, % at 12.5 µM. hit rate 60% among 6,200;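 active = mean inhibition above about 50%, limit read from the data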
SENP luc ctr = counter-screen for SENP inhibitors: luminescence interference; inhibition, % at 12.5 µM; shares compounds with SENP7 inh; hit rate 39% among 6,200; Pre-incubated SENP8/Z-RLRGG-aminoluciferin, luciferase luminescence interference;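 active = mean inhibition above about 50% when retested at one dose, limit read from the data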
Numbers stand for hits; ! = not active in a repeat.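 The calls were made as follows, unless noted: active = mean inhibition above about 50% in the one-dose retest (limit read from the data); inactive = the rest.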

Results for Cc1ccc(-c2nc(-c3ccncc3)no2)cc1Cl ?
Apaf-1 inh: inactive; SENP7 inh: 54.8; SENP6 inh: inactive; SENP8 block-1: inactive; UBC13 inh: inactive; SENP8 block-2: inactive; SENP8 conf: inactive; SENP6 conf: inactive; SENP7 conf: inactive; Casp3 SENP sel: inactive; SENP luc ctr: inactive

Results for Clc1nssc1=Nc1nncs1 ?
Apaf-1 inh: inactive; SENP7 inh: inactive; SENP6 inh: inactive; SENP8 block-1: inactive; UBC13 inh: inactive; SENP8 block-2: inactive

How did O=C(Nc1cccc(F)c1)Nc1cnccn1 do in these assays?
Apaf-1 inh: inactive; SENP7 inh: inactive; SENP6 inh: inactive; SENP8 block-1: inactive; UBC13 inh: inactive; SENP8 block-2: inactive

What do the screens show for `CC(C)COc1ccc(-c2nnc(-c3ccco3)o2)cc1`?
Apaf-1 inh: inactive; SENP7 inh: 94; SENP6 inh: 94; SENP8 block-1: inactive; UBC13 inh: inactive; SENP8 block-2: 59; SENP8 conf: inactive; SENP6 conf: 74; SENP7 conf: 62; Casp3 SENP sel: 64; SENP luc ctr: inactive

What do the screens show for `CC1=NN(C(N)=S)C(=O)C1N=Nc1ccccc1Cl` (centres undefined)?
Apaf-1 inh: inactive; SENP7 inh: 52.8; SENP6 inh: 88.5; SENP8 block-1: 41.8; UBC13 inh: inactive; SENP8 block-2: 83.4; SENP8 conf: inactive; SENP6 conf: 89.9; SENP7 conf: 97.9; Casp3 SENP sel: 82.4; SENP luc ctr: inactive

What do the screens show for `O=C(Oc1ccc(-c2cn3c(n2)SCC3)cc1)c1ccccc1`?
Apaf-1 inh: inactive; SENP7 inh: 71; SENP6 inh: inactive; SENP8 block-1: inactive; UBC13 inh: inactive; SENP8 block-2: inactive; SENP8 conf: inactive; SENP6 conf: inactive; SENP7 conf: inactive; Casp3 SENP sel: 51; SENP luc ctr: inactive

Results for CSc1ccc(N=Nc2c(C)[nH]n(C)c2=O)cc1 ?
Apaf-1 inh: inactive; SENP7 inh: 52.9; SENP6 inh: inactive; SENP8 block-1: inactive; UBC13 inh: inactive; SENP8 block-2: inactive; SENP8 conf: inactive; SENP6 conf: inactive; SENP7 conf: inactive; Casp3 SENP sel: inactive; SENP luc ctr: inactive

What do the screens show for `O=C1NC2(CCCCC2)C(=O)N1Cc1cccc(C(F)(F)F)c1`?
Apaf-1 inh: inactive; SENP7 inh: inactive; SENP6 inh: inactive; SENP8 block-1: inactive; UBC13 inh: inactive; SENP8 block-2: inactive

What do the screens show for `O=C(CCc1nc(-c2ccc(Cl)cc2)no1)NC1CCCC1`?
Apaf-1 inh: inactive; SENP7 inh: inactive; SENP6 inh: inactive; SENP8 block-1: inactive; UBC13 inh: inactive; SENP8 block-2: inactive

How did C#CCOCCOCCOCCNc1nc(N2CCN(C(=O)Cn3cc(CCCN=C(N)N)nn3)CC2)nc(N2CCN(C(=O)[C@H]([C@@H](C)CC)n3cc(CCCCN)nn3)CC2)n1 do in these assays?
Apaf-1 inh: inactive; SENP7 inh: inactive; SENP6 inh: inactive; SENP8 block-1: inactive; UBC13 inh: inactive; SENP8 block-2: inactive

How did COc1ccc(/C(N)=N/OC(=O)c2ccco2)cc1 do in these assays?
Apaf-1 inh: inactive; SENP7 inh: inactive; SENP6 inh: 91; SENP8 block-1: inactive; UBC13 inh: inactive; SENP8 block-2: 84; SENP8 conf: 89; SENP6 conf: 90; SENP7 conf: 98; Casp3 SENP sel: 91; SENP luc ctr: 86

How did Nc1nc(-c2cc(Cl)cc(Cl)c2OC(F)F)cs1 do in these assays?
Apaf-1 inh: inactive; SENP7 inh: inactive; SENP6 inh: inactive; SENP8 block-1: inactive; UBC13 inh: inactive; SENP8 block-2: inactive

How did Cc1cccc(NC(=O)c2cc3ccccc3oc2=O)c1 do in these assays?
Apaf-1 inh: inactive; SENP7 inh: 96.9; SENP6 inh: 87.7; SENP8 block-1: inactive; UBC13 inh: inactive; SENP8 block-2: 63.9; SENP8 conf: inactive; SENP6 conf: inactive; SENP7 conf: inactive; Casp3 SENP sel: inactive; SENP luc ctr: inactive

What do the screens show for `CCOC(=O)c1nn(-c2ccccc2)c(=O)cc1OCC(=O)Nc1cc(C)ccc1C`?
Apaf-1 inh: inactive; SENP7 inh: inactive; SENP6 inh: inactive; SENP8 block-1: inactive; UBC13 inh: inactive; SENP8 block-2: inactive

How did O=C1N[C@@H](Cc2cn(S(=O)(=O)c3ccccc3)c3ccccc23)C(=O)N[C@H]1Cc1ccccc1 do in these assays?
Apaf-1 inh: inactive; SENP7 inh: inactive; SENP6 inh: inactive; SENP8 block-1: inactive; UBC13 inh: inactive; SENP8 block-2: inactive

How did O=C(CCCOc1ccc(Cl)cc1Cl)Nc1ccccc1C(=O)O do in these assays?
Apaf-1 inh: inactive; SENP7 inh: inactive; SENP6 inh: 86; SENP8 block-1: inactive; UBC13 inh: inactive; SENP8 block-2: 71; SENP8 conf: 83; SENP6 conf: 82; SENP7 conf: 90; Casp3 SENP sel: 64; SENP luc ctr: 82

Results for COc1ccc(Cl)cc1C(=O)Nc1nc2ccccc2[nH]1 ?
Apaf-1 inh: inactive; SENP7 inh: 98; SENP6 inh: 96; SENP8 block-1: inactive; UBC13 inh: inactive; SENP8 block-2: 90; SENP8 conf: 83; SENP6 conf: 91; SENP7 conf: 102; Casp3 SENP sel: 96; SENP luc ctr: 80

How did COc1ccc(-c2nc3cc([N+](=O)[O-])ccc3o2)cc1 do in these assays?
Apaf-1 inh: inactive; SENP7 inh: 77; SENP6 inh: inactive; SENP8 block-1: inactive; UBC13 inh: inactive; SENP8 block-2: inactive; SENP8 conf: inactive; SENP6 conf: inactive; SENP7 conf: inactive; Casp3 SENP sel: 59; SENP luc ctr: inactive

What do the screens show for `Nc1ccccc1C(=O)Nc1cccc(C(=O)O)c1`?
Apaf-1 inh: inactive; SENP7 inh: inactive; SENP6 inh: 95; SENP8 block-1: inactive; UBC13 inh: inactive; SENP8 block-2: 92; SENP8 conf: 96; SENP6 conf: 97; SENP7 conf: 101; Casp3 SENP sel: 82; SENP luc ctr: 96
